In series [1] the target is T1, Protein deacetylase HDAC6 (Mus musculus) (UniProt Q9Z2V5).
T1 sequence (whole entry): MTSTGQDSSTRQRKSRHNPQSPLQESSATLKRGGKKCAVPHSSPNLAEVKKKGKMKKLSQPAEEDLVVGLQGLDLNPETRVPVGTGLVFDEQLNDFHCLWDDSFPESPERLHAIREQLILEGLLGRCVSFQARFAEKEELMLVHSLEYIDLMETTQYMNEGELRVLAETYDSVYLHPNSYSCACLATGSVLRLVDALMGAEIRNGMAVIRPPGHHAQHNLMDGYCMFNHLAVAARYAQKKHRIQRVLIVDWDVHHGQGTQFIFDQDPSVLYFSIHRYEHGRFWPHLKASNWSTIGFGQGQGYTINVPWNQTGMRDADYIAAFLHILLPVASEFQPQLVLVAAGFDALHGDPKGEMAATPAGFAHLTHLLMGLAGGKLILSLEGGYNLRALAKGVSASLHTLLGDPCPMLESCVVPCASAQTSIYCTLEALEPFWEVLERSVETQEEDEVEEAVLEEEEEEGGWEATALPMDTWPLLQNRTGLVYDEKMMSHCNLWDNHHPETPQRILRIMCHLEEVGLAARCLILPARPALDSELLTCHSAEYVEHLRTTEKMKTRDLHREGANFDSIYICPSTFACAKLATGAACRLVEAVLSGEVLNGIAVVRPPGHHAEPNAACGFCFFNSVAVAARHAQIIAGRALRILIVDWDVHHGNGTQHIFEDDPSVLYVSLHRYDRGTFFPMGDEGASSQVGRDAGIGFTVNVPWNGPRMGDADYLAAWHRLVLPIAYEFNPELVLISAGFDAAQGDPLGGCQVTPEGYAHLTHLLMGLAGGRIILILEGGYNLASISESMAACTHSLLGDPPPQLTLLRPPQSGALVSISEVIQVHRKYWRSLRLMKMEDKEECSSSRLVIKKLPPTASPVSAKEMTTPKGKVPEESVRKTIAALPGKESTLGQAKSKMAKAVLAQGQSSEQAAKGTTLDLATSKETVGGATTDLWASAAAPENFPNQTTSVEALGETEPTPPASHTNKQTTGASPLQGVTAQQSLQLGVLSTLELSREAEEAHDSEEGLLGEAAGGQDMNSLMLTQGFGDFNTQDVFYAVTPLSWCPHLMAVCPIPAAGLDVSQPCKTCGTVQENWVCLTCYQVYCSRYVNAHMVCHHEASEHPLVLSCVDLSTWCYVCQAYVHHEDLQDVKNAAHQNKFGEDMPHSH
In words: Inhibition of HDAC6 in mouse Neuro-2a cells transfected with pCAX FLAG APP and pRK5-EGFP-Tau P301L plasmids assessed as increase in HSP90 acetylation at 1 uM after 24 hrs by coimmunoprecipitation analysis. It counts as cell-based. In outline:
(§1)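 SH-SY5Y and Neuro-2a cells cotransfected 24 h with APP695/Tau P301L plasmids, treated 24 h at 1 µM (ACY-1215 reference). 30 µg lysate immunoprecipitated overnight at 4 °C with anti-HDAC6 or anti-acetyl-lysine antibodies plus protein A/G beads, run on 8% SDS-PAGE, probed for Hsp90; Hsp70 by immunoblot. Three independent experiments.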

The target of series [2] is T1, Protein deacetylase HDAC6 (Mus musculus). The series is described as follows: Inhibition of HDAC6 in mouse Neuro-2a cells transfected with pCAX FLAG APP and pRK5-EGFP-Tau P301L plasmids assessed as increase in HSP70 protein expression 1 uM after 24 hrs by Western blot analysis. The class given is cell-based. A digest of the protocol:
as §1

Series [3] relates to Mus musculus. The series is described as follows: In vivo inhibition of HDAC6 in 3xTg-AD transgenic mouse brain hippocampal CA1 region assessed as downregulation of scopolamine-mediated increase in Tau phosphorylation at Ser396 residue at 50 mg/kg, po administered daily for 3 months by immunohistochemical analysis. It counts as functional, organism-based. A digest of the protocol: (§2)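 Female 3xTg-AD mice, standard diet to 6 months of age, then 50 mg/kg orally once daily for three months; memantine 30 mg/kg in water as comparator. Brains removed and hippocampal CA1 sections immunostained for acetyl-α-tubulin and phospho-tau Ser396 and Ser404. Mean ± STD; one-way ANOVA.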

Series [4] deals with Mus musculus. The series is described as follows: In vivo inhibition of HDAC6 in scopolamine-treated 3xTg-AD transgenic mouse brain hippocampal CA1 region assessed as increase in acetyl-alpha-tubulin level at 50 mg/kg, po administered daily for 3 months by immunohistochemical analysis. It counts as functional, organism-based. A digest of the protocol: as §2
A short description of series [5]: Plasma concentration in Sprague-Dawley rat at 50 mg/kg, po after 1 hr by HPLC-MS/MS analysis. It counts as ADME, organism-based.
Series [6] relates to Mus musculus. In words: Toxicity in Balb/c mouse assessed as increase in body weight at 100 to 1000 mg/kg/day, ip administered for 6 days followed by 1 week recovery. It counts as organism-based. Conditions: in vivo. In outline: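 Male Balb/c mice given 100, 500 or 1000 mg/kg/day i.p. for 6 days, then 1 week recovery; six vehicle-injected mice as controls. Body weight and survival recorded daily.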

Consider one compound from ChEMBL document CHEMBL4196108, “5-Aroylindoles Act as Selective Histone Deacetylase 6 Inhibitors Ameliorating Alzheimer's Disease Phenotypes” (J Med Chem, 2018).

The source made the active and inactive calls. The rule behind the calls is not given here.

As to `COc1ccc(C(=O)c2ccc3c(ccn3Cc3ccc(C(=O)NO)cc3)c2)cc1`, the inhibition result (in series [1]; in series [2]; in the series on Mus musculus [3]; in the series with Mus musculus [4]) was “Active” throughout. Besides, the concentration at 1 h in series [5] stood at 8.5 ng/mL. Besides, in the series on Mus musculus [6], the Activity result was “Non-Toxic”.
